The source of these data is ChEMBL document CHEMBL1772984, “Inhibitor selectivity of a new class of oseltamivir analogs against viral neuraminidase over human neuraminidase enzymes” (Bioorg Med Chem, 2011).

The target of assay [1] is T1, Sialidase-3 (Homo sapiens, UniProt Q9UQ49).
T1 sequence (Q9UQ49 whole entry): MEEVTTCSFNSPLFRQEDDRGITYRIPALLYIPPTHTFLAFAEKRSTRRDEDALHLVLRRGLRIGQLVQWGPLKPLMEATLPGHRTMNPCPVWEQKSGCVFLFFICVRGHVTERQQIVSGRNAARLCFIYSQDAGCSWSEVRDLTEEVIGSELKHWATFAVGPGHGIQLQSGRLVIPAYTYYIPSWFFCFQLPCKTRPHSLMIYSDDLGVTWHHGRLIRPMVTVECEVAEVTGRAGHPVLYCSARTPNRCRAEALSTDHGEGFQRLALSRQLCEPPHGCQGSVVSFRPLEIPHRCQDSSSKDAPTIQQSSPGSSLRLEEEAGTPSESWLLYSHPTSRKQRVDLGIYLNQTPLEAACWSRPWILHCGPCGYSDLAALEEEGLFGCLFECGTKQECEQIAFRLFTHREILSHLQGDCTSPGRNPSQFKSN
The assay can be described thus: (§1) Inhibition of human NEU3 using 4MU-NA as substrate after 1 hr by fluorescence assay. The gist of the method: (§2)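 Recombinant human NEU3 was used as an N-terminal MBP fusion, expressed in E. coli. Enzyme (0.1 mg/mL before mixing) was preincubated with inhibitor (eight serial-dilution concentrations, five replicates) for 30 min at 37 °C. 4MU-NA was then added from a 1 mM stock in 0.1 M sodium acetate pH 5.0 and incubated 1 h.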

The nature of assay [2]: Inhibition of viral Neuraminidase.
Assay [3] has as its target T2, Sialidase-4 (Homo sapiens) (UniProt Q8WWR8).
T2 sequence (whole entry): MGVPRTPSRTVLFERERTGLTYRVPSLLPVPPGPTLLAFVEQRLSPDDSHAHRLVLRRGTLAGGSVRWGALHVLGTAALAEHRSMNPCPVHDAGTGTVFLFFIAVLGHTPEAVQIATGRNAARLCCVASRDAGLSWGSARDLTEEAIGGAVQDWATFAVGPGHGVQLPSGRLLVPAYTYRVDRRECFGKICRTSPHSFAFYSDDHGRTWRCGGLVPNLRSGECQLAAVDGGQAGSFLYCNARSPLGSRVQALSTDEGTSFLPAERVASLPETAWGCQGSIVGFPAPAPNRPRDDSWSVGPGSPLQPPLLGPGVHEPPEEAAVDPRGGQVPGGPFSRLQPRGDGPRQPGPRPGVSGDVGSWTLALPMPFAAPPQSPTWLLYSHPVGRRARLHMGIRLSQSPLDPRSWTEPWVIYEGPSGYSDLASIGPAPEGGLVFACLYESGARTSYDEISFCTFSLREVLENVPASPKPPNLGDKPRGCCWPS
The assay can be described thus: (§3) Inhibition of human NEU4 using 4MU-NA as substrate after 1 hr by fluorescence assay. In short, it runs like this: (§4)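 Recombinant human NEU4 was used as a GST fusion, expressed in E. coli BL21(DE3) pLysS and glutathione-agarose purified. Enzyme (0.1 mg/mL before mixing) was preincubated 30 min at 37 °C with inhibitor (eight serial-dilution concentrations, five replicates). 4MU-NA was added from a 1 mM stock in 0.1 M sodium acetate pH 4.5 for 1 h.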

For assay [4], the target named is T3, Sialidase-4 (Homo sapiens, UniProt Q8WWR8).
T3 sequence (Q8WWR8 whole entry): T2 sequence (whole entry)
Described as §3. In short, it runs like this:
as §4

Assay [5] has as its target T4, Sialidase-3 (Homo sapiens) (UniProt Q9UQ49).
T4 sequence (whole entry): T1 sequence (Q9UQ49 whole entry)
The assay is described as §1. The gist of the method: as §2

Structures are written as SMILES. Active and inactive are the calls of the source. The rule behind the calls is not given here.

Regarding `CC(=O)N[C@H]1[C@H]([C@H](O)[C@H](O)CO)OC(C(=O)O)=C[C@@H]1O` [NEU5AC2EN], it took 30 µM to reach half-maximal inhibition in assay [1] (IC50).
Take `CCC(CC)O[C@@H]1CC(C(=O)O)=C[C@H](n2cc(C(O)CC)nn2)[C@H]1NC(C)=O` (some centres undefined): the inhibition constant (Ki) – broadly, the dissociation constant of the complex between target and ligand, obtained from inhibition or displacement – in assay [2] worked out at 0.072 µM.
Consider `CCC(CC)O[C@@H]1CC(C(=O)O)C=C(n2cc(C(C)(C)O)nn2)[C@H]1NC(C)=O` (some centres undefined), for which the inhibition entry in assay [3] is “inactive”. The concentration for half-maximal inhibition (IC50) (in general, the concentration that inhibits the measured activity by half) in assay [4] was over 1000 µM.
Consider `CCC(CC)O[C@@H]1CC(C(=O)O)=C[C@H](n2cc(CCc3ccccc3)nn2)[C@H]1NC(C)=O`, for which the inhibition entry in assay [5] and in assay [3] was “inactive” each time.
Regarding `CCC(CC)O[C@@H]1CC(C(=O)O)=C[C@H](n2cc(C(C)(C)O)nn2)[C@H]1NC(C)=O`, the inhibition entry in assay [5] and in assay [3] was “inactive” each time. Moreover, the 50% inhibitory concentration (IC50) in assay [1] and in assay [4] was over 1000 µM in each case.
Turning to `CCC(CC)O[C@@H]1CC(C(=O)O)=C[C@H](n2cc([C@]3(O)CC[C@H]4[C@@H]5CCc6cc(O)ccc6[C@H]5CC[C@@]43C)nn2)[C@H]1NC(C)=O`, the figures for the half-maximal inhibitory concentration (IC50) in assay [1] and in assay [4] were 350 µM and 800 µM, respectively.
In the case of `CCC(CC)O[C@@H]1CC(C(=O)O)=C[C@H](N)[C@H]1NC(C)=O`, the IC50 in assay [1] and in assay [4] was over 1000 µM each time.
